Assay results taken from ChEMBL document CHEMBL3244321, “Nitramino acids. Synthesis and biological evaluation of 1-nitroproline, 1-nitropipecolic acid, and N-nitrosarcosine” (J Med Chem, 1977).
Calls of active or inactive are those of the source. The rule behind the calls is not given here.

Legend:
Escherichia coli = assay: Antibacterial activity against Escherichia coli ATCC 25922 assessed as inhibition of bacterial growth at up to 100 ug/ml after 16 hrs by spectrophotometer; type: functional, organism-based
In short: (§1)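 Tested at 10, 25, 50 and 100 µg/mL in Mueller-Hinton broth at 37 °C with rotary shaking at 150 rpm. Incubation was 16 h for E. coli and 7 h for P. aeruginosa. Growth was read turbidimetrically at 600 nm.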

Salmonella typhimurium [1] = assay: Mutagenicity in Salmonella typhimurium TA100 assessed as revertant colonies at 300 umol incubated under aerobic conditions in dark for 2 days by Ames test; type: toxicity, organism-based; settings: salmonella enterica subsp. enterica serovar typhimurium, 48 h
In short: (§2)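 Ames plate-incorporation assay. Overnight TA-100 nutrient-broth culture, about 10^7 cells per plate. Compound solutions were adjusted to pH 7 and filter-sterilized, then mixed in a histidine-biotin-limited agar overlay on minimal glucose agar, with or without S-9. S-9 was the 9000g supernatant of 25% liver homogenate in 0.15 M KCl from phenobarbital-treated male Sprague-Dawley rats. Plates were incubated aerobically at 37 °C in the dark for 2 days, or anaerobically (Gas-Pak) for 16-17 h and then aerobically for 48 h. Revertants were counted in triplicate and averaged. Matched vehicle/condition background was subtracted.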

[2] = test system: Mycolicibacterium smegmatis; assay: Antibacterial activity against Mycobacterium smegmatis H607 assessed as inhibition of bacterial growth up to 100 ug/ml after 22 hrs by spectrophotometer; type: functional, organism-based
In short: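 Sauton synthetic medium, with compound at 10, 25, 50 and 100 µg/mL. Incubated 22 h at 37 °C with rotary shaking at 150 rpm. Growth was measured turbidimetrically at 600 nm.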

Salmonella typhimurium [3] = assay: Mutagenicity in Salmonella typhimurium TA100 assessed as revertant colonies at 300 umol incubated under anaerobic conditions for 16 to 17 hrs followed by 48 hrs under aerobic conditions by Ames test in presence of Sprague-Dawley rat liver S9 fraction; type: toxicity, organism-based; settings: salmonella enterica subsp. enterica serovar typhimurium; in short: as §2
Candida albicans [4] = assay: Antifungal activity against Candida albicans clinical isolate assessed as inhibition of fungal growth up to 100 ug/ml after 16 hrs by spectrophotometer; type: functional, organism-based
In short: (§3)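 Yeast nitrogen base (pH 7.0), with compound at 10, 25, 50 and 100 µg/mL. Incubated 16 h at 37 °C with 150 rpm rotary shaking. Turbidity was read at 600 nm.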

Candida albicans [5] = assay: Antifungal activity against Candida albicans ATCC 11651 assessed as inhibition of fungal growth up to 100 ug/ml after 16 hrs by spectrophotometer; type: functional, organism-based; in short: as §3
Salmonella typhimurium [6] = assay: Mutagenicity in Salmonella typhimurium TA100 assessed as revertant colonies at 300 umol incubated under anaerobic conditions for 16 to 17 hrs followed by 48 hrs under aerobic conditions by Ames test; type: toxicity, organism-based; settings: salmonella enterica subsp. enterica serovar typhimurium; in short: as §2
Pseudomonas aeruginosa = assay: Antibacterial activity against Pseudomonas aeruginosa ATCC 27853 assessed as inhibition of bacterial growth at up to 100 ug/ml after 7 hrs by spectrophotometer; type: functional, organism-based; in short: as §1
Salmonella typhimurium [7] = assay: Mutagenicity in Salmonella typhimurium TA100 assessed as revertant colonies at 300 umol incubated under aerobic conditions in dark for 2 days by Ames test in presence of Sprague-Dawley rat liver S9 fraction; type: toxicity, organism-based; settings: salmonella enterica subsp. enterica serovar typhimurium, s9, 48 h; in short: as §2
[8] = Acute toxicity in ip dosed Swiss-Webster mouse measured after 72 hrs; type: organism-based; settings: in vivo

Row | SMILES | inhibition (Escherichia coli) | Activity (Salmonella typhimurium [1]) | inhibition [2] | Activity (Salmonella typhimurium [3]) | inhibition (Candida albicans [4]) | inhibition (Candida albicans [5]) | Activity (Salmonella typhimurium [6]) | inhibition (Pseudomonas aeruginosa) | Activity (Salmonella typhimurium [7]) | LD50 at 72 h [8] [µmol/kg]
1 | O=C(O)[C@@H]1CCCN1[N+](=O)[O-] | inactive | Non-toxic | inactive | Non-toxic | inactive | inactive | Non-toxic | inactive | Non-toxic | 1170
2 | O=C(O)C1CCCCN1[N+](=O)[O-] (racemic) | inactive | Non-toxic | inactive | Non-toxic | inactive | inactive | Non-toxic | inactive | Non-toxic | 2100
3 | O=C(O)[C@H]1CCCN1[N+](=O)[O-] | inactive |  | inactive |  | inactive | inactive |  | inactive |  | 1390
